Measured values taken from ChEMBL document CHEMBL1154683, “Bis(dialkylaminethiocarbonyl)disulfides as potent and selective monoglyceride lipase inhibitors” (J Med Chem, 2009).
Positions count from the first letter of the chain named. Calls of active or inactive are those of the source. The calls are words filed in the database; no cut-off is given here.

Key:
[1] = target: T1, Monoglyceride lipase (Homo sapiens, UniProt Q99685); test: Inhibition of human MGL activity using [3H]2-oleoylglycerol substrate by liquid scintillation counting
T1 sequence (Q99685 whole entry): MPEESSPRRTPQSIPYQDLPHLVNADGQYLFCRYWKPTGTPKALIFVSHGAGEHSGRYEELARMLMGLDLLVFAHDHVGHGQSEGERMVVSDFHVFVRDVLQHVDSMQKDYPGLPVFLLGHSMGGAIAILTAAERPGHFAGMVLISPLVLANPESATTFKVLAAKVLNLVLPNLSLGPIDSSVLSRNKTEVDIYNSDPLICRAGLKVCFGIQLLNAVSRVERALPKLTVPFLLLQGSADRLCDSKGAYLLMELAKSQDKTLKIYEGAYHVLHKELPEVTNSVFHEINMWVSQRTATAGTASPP
In short: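 Recombinant human MGL was used, and inhibition was expressed as pIC50.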

[2] = target: T2, Monoglyceride lipase (Homo sapiens) (UniProt Q99685); test: Inhibition of human MGL activity using [3H]2-oleoylglycerol substrate at 10 uM by liquid scintillation counting
T2 sequence (whole entry): T1 sequence (Q99685 whole entry)
In short: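 Single-point screen on recombinant human MGL at 10 μM, with a parallel screen at 100 μM.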

[3] = target: T3, Fatty-acid amide hydrolase 1 (Homo sapiens, UniProt O00519); test: Inhibition of human recombinant FAAH-maltose binding protein
T3 sequence (O00519 whole entry): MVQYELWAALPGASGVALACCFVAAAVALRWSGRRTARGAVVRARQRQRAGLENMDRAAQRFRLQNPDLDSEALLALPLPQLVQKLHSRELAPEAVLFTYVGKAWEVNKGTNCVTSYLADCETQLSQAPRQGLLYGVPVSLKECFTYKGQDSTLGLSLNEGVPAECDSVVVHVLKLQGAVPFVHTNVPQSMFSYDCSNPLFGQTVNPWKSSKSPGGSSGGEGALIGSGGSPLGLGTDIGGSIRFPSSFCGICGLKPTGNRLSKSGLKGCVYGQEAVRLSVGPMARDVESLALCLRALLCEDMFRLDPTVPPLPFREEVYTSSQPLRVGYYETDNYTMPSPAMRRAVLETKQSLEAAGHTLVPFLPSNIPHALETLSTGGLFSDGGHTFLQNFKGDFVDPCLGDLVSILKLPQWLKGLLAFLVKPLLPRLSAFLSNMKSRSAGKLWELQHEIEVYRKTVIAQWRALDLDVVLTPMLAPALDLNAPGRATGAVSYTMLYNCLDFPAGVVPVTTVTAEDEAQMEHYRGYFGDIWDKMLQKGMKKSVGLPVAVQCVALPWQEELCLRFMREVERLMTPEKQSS

[4] = species on record: Homo sapiens; test: Selectivity ratio for human MGL activity to human recombinant FAAH
[5] = target: T2, Monoglyceride lipase (Homo sapiens); test: Inhibition of human MGL activity using [3H]2-oleoylglycerol substrate at 10 nM measured upto 1 hr by high dilution reversibility assay
In short: (§1)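 Recombinant human MGL preincubated with inhibitor at 30, 10 or 3 μM, then diluted 300-fold before substrate addition, giving 100, 33.3 and 10 nM during the activity read. Activity was followed up to 1 h postdilution and compared with a DMSO-preincubated control.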

[6] = target: Monoglyceride lipase (Homo sapiens, UniProt Q99685, C242A); test: Inhibition of human MGL C242A mutant using [3H]2-oleoylglycerol substrate
[7] = target: T2, Monoglyceride lipase (Homo sapiens); test: Inhibition of human MGL activity using [3H]2-oleoylglycerol substrate at 33.3 nM measured upto 1 hr by high dilution reversibility assay; in short: as §1
[8] = target: T4, Aldehyde dehydrogenase, mitochondrial (Rattus norvegicus, UniProt P11884); test: Inhibition of recombinant rat ALDH activity in liver mitochondria
T4 sequence (P11884 whole entry): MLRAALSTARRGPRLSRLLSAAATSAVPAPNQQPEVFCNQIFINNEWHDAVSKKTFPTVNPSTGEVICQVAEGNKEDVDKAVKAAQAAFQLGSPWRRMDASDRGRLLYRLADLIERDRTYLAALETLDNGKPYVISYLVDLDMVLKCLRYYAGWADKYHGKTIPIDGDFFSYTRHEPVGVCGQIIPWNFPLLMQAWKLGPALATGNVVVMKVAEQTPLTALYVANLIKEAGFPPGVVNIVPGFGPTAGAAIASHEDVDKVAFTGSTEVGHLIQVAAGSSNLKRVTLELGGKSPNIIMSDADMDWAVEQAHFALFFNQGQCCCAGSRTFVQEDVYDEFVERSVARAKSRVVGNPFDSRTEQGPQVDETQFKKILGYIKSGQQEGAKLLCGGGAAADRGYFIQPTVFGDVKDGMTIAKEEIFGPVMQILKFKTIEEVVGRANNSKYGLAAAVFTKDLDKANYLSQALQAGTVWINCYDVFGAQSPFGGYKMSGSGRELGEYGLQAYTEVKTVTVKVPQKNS

[9] = target: T2, Monoglyceride lipase (Homo sapiens); test: Inhibition of human MGL activity using [3H]2-oleoylglycerol substrate at 100 nM measured upto 1 hr by high dilution reversibility assay; in short: as §1
[10] = test system: T5, Monoglyceride lipase (Homo sapiens), Q99685 [C208A,C242A]; test: Inhibition of human MGL C208A/C242A double mutant using [3H]2-oleoylglycerol substrate
T5 sequence (whole entry): T1 sequence (Q99685 whole entry) with C208A, C242A

[11] = target: T2, Monoglyceride lipase (Homo sapiens); test: Inhibition of human MGL activity using [3H]2-oleoylglycerol substrate assessed as reversible enzyme activity in presence of 1,4-dithio-DL-threitol
In short: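 Recombinant human MGL incubated with inhibitor to allow disulfide bond formation. DTT (10^-2 M) was then added before substrate addition and the MGL activity read.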

[12] = target: Monoglyceride lipase (Homo sapiens, UniProt Q99685, C208A); test: Inhibition of human MGL C208A mutant using [3H]2-oleoylglycerol substrate
Monoglyceride lipase (Homo sapiens, UniProt Q99685, C208A), sequence (Q99685 whole entry C208A): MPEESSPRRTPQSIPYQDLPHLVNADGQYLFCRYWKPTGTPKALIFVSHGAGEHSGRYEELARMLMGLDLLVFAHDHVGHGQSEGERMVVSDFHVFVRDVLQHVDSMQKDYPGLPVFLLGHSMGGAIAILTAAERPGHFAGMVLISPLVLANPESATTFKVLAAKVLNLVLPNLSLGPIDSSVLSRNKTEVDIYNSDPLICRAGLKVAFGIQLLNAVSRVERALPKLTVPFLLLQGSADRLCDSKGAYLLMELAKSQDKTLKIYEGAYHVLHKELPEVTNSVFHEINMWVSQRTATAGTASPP

Monoglyceride lipase (Homo sapiens, UniProt Q99685, C242A), sequence (Q99685 whole entry C242A): as the sequence (Q99685 whole entry C208A) above, with A208C, C242A counted along it

SMILES | IC50 [1] [µM] | inhibition [2] [%] | IC50 [3] [µM] | also measured
S=C(SSC(=S)N1CCCc2ccccc21)N1CCCc2ccccc21 | 0.741 | > 50 | > 1000 | –
CC1CCN(C(=S)SSC(=S)N2CCC(C)CC2)CC1 | 0.269 | > 50 | > 1000 | –
S=C(CSC(=S)N1CCOCC1)N1CCOCC1 | 15.5 | > 50 | > 1000 | –
CN1CCN(C(=S)SCSC(=S)N2CCN(C)CC2)CC1 | 95.5 | > 50 | > 1000 | –
CN(C)C(=S)SSC(=S)N(C)C [THIRAM] | 0.977 | > 50 | 44.7 | Selectivity ratio [4]: 45
S=C(SCSC(=S)N1CCOCC1)N1CCOCC1 | 102 | > 50 | > 1000 | –
CCCCC/C=C\C/C=C\C/C=C\C/C=C\CCCCN1C(=O)CCC1=O | 1.12 | – | 2.19 | Selectivity ratio [4]: 1.95
CCN(CC)C(=S)SC [METHYLDIETHYL CARBAMODITHIOATE] | > 1000 | – | > 1000 | –
CCN(CC)C(=S)SSC(=S)N(CC)CC | 1.26 | > 50 | 363 | –
S=C(SSC(=S)N1CCN(c2ccccc2)CC1)N1CCN(c2ccccc2)CC1 | 0.49 | > 50 | 135 | –
S=C(SSC(=S)N1CCN(C2CCCCC2)CC1)N1CCN(C2CCCCC2)CC1 | 0.166 | > 50 | > 1000 | –
C1CN(SSN2CCOCC2)CCO1 [DITHIODIMORPHOLINE] | 11.2 | > 50 | > 1000 | –
S=C(SSC(=S)N1CCCCCC1)N1CCCCCC1 | 0.813 | > 50 | > 1000 | –
CN(Cc1ccccc1)C(=S)SSC(=S)N(C)Cc1ccccc1 | 0.437 | > 50 | > 1000 | –
CCN(CC)C(=O)CSC(=S)N(CC)CC [(DIETHYLCARBAMOYL)METHYLENE DIETHYLCARBAMODITHIOATE] | 631 | > 50 | > 1000 | –
O=C(Nc1cccc(-c2ccccc2)c1)OC1CCCCC1 | 10 | – | 5.75 | Selectivity ratio [4]: 0.57
CN(C)C(=S)SC(=S)N(C)C [BIS(DIMETHYLAMINETHIOCARBONYL)MONOSULFIDE] | 12.3 | > 50 | > 1000 | –
S=C(SSC(=S)N1CCCC1)N1CCCC1 [BIS(PYRROLIDINYLTHIOCARBONYL)DISULFIDE] | 0.912 | > 50 | > 1000 | –
C1CCN(SSN2CCCCC2)CC1 | 9.55 | > 50 | > 1000 | –
S=C(SSC(=S)N1CCSCC1)N1CCSCC1 | 0.316 | > 50 | 25.1 | –
CC1CCCC(C)N1C(=S)SSC(=S)N1C(C)CCCC1C (centres undefined) | 0.479 | > 50 | > 1000 | –

SMILES | IC50 [1] [µM] | inhibition [2] [%] | IC50 [3] [µM] | also measured
S=C(SSC(=S)N1CCC(Cc2ccccc2)CC1)N1CCC(Cc2ccccc2)CC1 | 6.92 | > 50 | > 1000 | –
CN(C)C(=S)SC(=S)N1CCOCC1 | 6.46 | > 50 | > 1000 | –
S=C(SSC(=S)N1CCN(Cc2ccccc2)CC1)N1CCN(Cc2ccccc2)CC1 | 5.01 | > 50 | 170 | –
S=C(SSC(=S)N1CCOCC1)N1CCOCC1 | 0.219 | > 50 | 79.4 | –
CSC(=S)N1CCOCC1 | > 1000 | > 50 | > 1000 | –
CN(C(=S)SSC(=S)N(C)c1ccccc1)c1ccccc1 | 0.741 | > 50 | 33.9 | –
S=C(SSC(=S)N(Cc1ccccc1)Cc1ccccc1)N(Cc1ccccc1)Cc1ccccc1 [BIS(DIBENZYLAMINETHIOCARBONYL)DISULFIDE] | 9.55 | > 50 | > 1000 | –
CCN(CC)C(=S)SCSC(=S)N(CC)CC | 20.9 | > 50 | > 1000 | –
CCN(CC)SSN(CC)CC | 7.94 | > 50 | > 1000 | –
S=C(SSC(=S)N1CCCCC1)N1CCCCC1 [BIS(PIPERIDINYLTHIOCARBONYL)DISULFIDE] | 0.316 | > 50 | > 1000 | –
CN(C(=S)SSC(=S)N(C)C1CCCCC1)C1CCCCC1 | 0.141 | > 50 | 4.79 | –
S=C(SSC(=S)N1CCc2ccccc2C1)N1CCc2ccccc2C1 | 0.347 | > 50 | > 1000 | –
CN(C)C(=O)n1nnnc1Cc1ccc(-c2ccccc2)cc1 | 0.055 | – | – | –
CCN(CC)C(=S)CSC(=S)N(CC)CC [(DIETHYLTHIOCARBAMOYL)METHYLENE DIETHYLCARBAMODITHIOATE] | 19.1 | > 50 | > 1000 | –
CCN(Cc1ccccc1)C(=S)SSC(=S)N(CC)Cc1ccccc1 | 4.07 | > 50 | > 1000 | –
CCCCCCCCCCCCCCCCN(CC)C(=S)SSC(=S)N(CC)CCCCCCCCCCCCCC | 10.5 | > 50 | > 1000 | –
COc1nn(-c2ccc(NC(=O)OCc3ccccc3)c(C)c2)c(=O)o1 | 0.0204 | – | 0.0776 | Selectivity ratio [4]: 3
O=C(CSC(=S)N1CCOCC1)N1CCOCC1 | 219 | > 50 | > 1000 | –
CN1CCN(C(=S)SSC(=S)N2CCN(C)CC2)CC1 | 0.11 | > 50 | 200 | Activity [5]: Active; IC50 [6]: 0.302 µM; Activity [7]: Active; IC50 [8]: 15.8 µM; Activity [9]: Active; Activity [10]: inactive; Activity [11]: Active; IC50 [12]: 8.32 µM
CCCCC/C=C\C/C=C\C/C=C\C/C=C\CCCC(=O)C(F)(F)F [ARACHIDONYL TRIFLUOROMETHYLKETONE] | 6.46 | – | 0.0123 | Selectivity ratio [4]: 0.002
